# ChEMBL document CHEMBL3286091, “Novel N-linked aminopiperidine-based gyrase inhibitors with improved hERG and in vivo efficacy against Mycobacterium tuberculosis” (J Med Chem, 2014)
# The source made the active and inactive calls. The calls are words filed in the database; no cut-off is given here.
# How the values were obtained:
# [1] = test system: Mycobacterium tuberculosis; assay: Antimycobacterial activity against wild-type Mycobacterium tuberculosis H37Rv ATCC 27294 after 16 to 18 days by BACTEC 7H12B microdilution method; type: functional
# [2] = target: DNA gyrase subunit A/DNA gyrase subunit B (Mycobacterium tuberculosis (strain ATCC 25618 / H37Rv), UniProt P9WG45+P9WG47); assay: Inhibition of Mycobacterium tuberculosis H37Rv DNA gyrase holoenzyme-mediated supercoiling of pBR322 DNA after 90 mins by agarose gel electrophoresis
# Sequence of DNA gyrase subunit A/DNA gyrase subunit B (P9WG45 whole entry): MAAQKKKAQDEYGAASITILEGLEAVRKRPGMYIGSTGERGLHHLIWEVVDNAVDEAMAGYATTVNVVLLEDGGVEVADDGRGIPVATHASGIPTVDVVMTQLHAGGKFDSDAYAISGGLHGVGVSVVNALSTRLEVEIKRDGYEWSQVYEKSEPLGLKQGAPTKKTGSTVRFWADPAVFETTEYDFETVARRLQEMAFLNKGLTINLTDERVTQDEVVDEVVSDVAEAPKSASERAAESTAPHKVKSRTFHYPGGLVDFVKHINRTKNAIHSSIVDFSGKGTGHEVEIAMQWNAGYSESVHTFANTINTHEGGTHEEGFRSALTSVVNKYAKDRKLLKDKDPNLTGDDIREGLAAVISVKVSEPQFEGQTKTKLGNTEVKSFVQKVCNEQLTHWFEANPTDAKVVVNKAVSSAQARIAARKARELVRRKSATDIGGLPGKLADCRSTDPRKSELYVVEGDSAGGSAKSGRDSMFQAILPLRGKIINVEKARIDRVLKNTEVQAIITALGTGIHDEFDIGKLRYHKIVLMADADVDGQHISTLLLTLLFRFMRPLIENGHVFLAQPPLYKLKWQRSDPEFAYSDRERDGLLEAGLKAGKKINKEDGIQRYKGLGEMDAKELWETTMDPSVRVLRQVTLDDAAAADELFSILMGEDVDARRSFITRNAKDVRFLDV
# Sequence of DNA gyrase subunit A/DNA gyrase subunit B (P9WG47 whole entry): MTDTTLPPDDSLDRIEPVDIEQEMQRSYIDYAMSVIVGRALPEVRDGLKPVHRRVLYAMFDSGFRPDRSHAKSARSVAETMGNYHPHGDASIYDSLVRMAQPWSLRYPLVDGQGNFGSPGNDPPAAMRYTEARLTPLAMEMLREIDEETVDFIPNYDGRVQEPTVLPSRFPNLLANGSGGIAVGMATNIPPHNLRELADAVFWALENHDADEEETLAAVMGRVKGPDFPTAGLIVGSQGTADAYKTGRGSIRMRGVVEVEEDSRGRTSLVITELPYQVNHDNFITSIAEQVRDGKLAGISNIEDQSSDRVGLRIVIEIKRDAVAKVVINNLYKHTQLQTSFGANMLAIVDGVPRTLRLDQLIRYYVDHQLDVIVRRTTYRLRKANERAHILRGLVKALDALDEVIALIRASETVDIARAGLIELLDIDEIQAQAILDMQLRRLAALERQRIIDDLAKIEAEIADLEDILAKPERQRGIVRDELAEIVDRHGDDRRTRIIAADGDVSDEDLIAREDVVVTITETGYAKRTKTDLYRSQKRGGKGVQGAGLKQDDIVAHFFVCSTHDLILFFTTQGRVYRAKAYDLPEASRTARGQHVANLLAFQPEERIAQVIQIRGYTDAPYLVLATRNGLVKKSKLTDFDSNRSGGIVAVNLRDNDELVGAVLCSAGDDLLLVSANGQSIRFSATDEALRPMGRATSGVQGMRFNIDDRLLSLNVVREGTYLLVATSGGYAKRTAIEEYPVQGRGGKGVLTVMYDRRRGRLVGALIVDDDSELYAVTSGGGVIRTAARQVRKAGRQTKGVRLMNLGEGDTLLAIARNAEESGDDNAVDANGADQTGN
# [3] = Octanol-sodium phosphate buffer partition coefficient, log D of the compound at 10 mM at pH 7.4 by shake-flask method; type: physicochemical
# [4] = target: Voltage-gated inwardly rectifying potassium channel KCNH2 (Homo sapiens, UniProt Q12809); assay: Inhibition of human ERG by patch clamp electrophysiological analysis
# Sequence of Voltage-gated inwardly rectifying potassium channel KCNH2 (Q12809 whole entry): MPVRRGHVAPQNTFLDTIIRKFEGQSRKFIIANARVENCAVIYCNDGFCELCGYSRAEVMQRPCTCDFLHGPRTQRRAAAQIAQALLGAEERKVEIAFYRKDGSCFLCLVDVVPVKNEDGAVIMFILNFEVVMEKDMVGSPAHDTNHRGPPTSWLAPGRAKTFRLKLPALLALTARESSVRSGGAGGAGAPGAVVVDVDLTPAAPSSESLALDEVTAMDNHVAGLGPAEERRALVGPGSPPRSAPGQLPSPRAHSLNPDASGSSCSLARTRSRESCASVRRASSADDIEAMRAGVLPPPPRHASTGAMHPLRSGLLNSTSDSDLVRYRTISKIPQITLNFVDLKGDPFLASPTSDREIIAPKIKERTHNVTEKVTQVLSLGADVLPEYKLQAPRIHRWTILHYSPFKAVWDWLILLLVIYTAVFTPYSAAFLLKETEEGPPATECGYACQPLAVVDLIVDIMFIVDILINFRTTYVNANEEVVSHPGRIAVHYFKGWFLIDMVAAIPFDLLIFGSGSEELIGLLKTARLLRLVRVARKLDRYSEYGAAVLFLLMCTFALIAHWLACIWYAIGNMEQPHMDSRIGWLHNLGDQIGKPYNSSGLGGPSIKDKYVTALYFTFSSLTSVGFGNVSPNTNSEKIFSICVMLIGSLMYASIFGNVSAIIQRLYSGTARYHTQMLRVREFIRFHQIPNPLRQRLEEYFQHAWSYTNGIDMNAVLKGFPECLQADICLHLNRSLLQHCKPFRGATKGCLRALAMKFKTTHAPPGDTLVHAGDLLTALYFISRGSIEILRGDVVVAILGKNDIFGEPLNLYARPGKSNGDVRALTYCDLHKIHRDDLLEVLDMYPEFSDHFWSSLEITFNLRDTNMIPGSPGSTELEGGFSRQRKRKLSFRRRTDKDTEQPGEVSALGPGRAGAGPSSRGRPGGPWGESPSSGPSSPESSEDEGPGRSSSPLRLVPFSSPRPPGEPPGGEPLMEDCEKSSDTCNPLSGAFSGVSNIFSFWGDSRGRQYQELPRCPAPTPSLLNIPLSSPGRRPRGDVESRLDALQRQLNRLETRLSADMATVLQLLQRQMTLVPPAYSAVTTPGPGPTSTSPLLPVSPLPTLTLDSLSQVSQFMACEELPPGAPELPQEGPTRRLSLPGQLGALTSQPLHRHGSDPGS
# [5] = Apparent permeability from apical to basolateral side in human Caco2 cells; type: ADME, cell-based; conditions: Caco-2
# [6] = Apparent permeability from basolateral to apical side in human Caco2 cells; type: ADME, cell-based; conditions: Caco-2
# [7] = Clearance in rat at 40 mg/kg, po and 5 mg/kg, iv by LC-MS/MS analysis; type: ADME, organism-based; conditions: in vivo
# Method in brief: (§1)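 Rats were dosed with the 5% dextrose (pH 4−5) formulation, 5 mg/kg iv and 40 mg/kg po. Plasma was precipitated with acetonitrile and analysed by LC−MS/MS with a carbamazepine internal standard. Parameters were derived by noncompartmental analysis.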
# [8] = Oral bioavailability in rat at 40 mg/kg by LC-MS/MS analysis; type: ADME, organism-based; conditions: in vivo; method in brief: as §1
# [9] = test system: Mycobacterium tuberculosis; assay: Bactericidal activity against Mycobacterium tuberculosis infected in human THP1 cells at 1 ug/ml for 7 days; type: functional, THP-1
# Method in brief: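 Adherent THP-1 macrophages infected with Mtb were exposed to compound at 1 μg/mL for 7 days at 37 °C. Kill was expressed as log reduction versus the untreated control.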
# [10] = target: DNA gyrase subunit B (Mycobacterium smegmatis, UniProt P0C559); assay: Inhibition of Mycobacterium smegmatis DNA gyrase-B ATPase activity; design: species or system Mycolicibacterium smegmatis
# Sequence of DNA gyrase subunit B (P0C559 whole entry): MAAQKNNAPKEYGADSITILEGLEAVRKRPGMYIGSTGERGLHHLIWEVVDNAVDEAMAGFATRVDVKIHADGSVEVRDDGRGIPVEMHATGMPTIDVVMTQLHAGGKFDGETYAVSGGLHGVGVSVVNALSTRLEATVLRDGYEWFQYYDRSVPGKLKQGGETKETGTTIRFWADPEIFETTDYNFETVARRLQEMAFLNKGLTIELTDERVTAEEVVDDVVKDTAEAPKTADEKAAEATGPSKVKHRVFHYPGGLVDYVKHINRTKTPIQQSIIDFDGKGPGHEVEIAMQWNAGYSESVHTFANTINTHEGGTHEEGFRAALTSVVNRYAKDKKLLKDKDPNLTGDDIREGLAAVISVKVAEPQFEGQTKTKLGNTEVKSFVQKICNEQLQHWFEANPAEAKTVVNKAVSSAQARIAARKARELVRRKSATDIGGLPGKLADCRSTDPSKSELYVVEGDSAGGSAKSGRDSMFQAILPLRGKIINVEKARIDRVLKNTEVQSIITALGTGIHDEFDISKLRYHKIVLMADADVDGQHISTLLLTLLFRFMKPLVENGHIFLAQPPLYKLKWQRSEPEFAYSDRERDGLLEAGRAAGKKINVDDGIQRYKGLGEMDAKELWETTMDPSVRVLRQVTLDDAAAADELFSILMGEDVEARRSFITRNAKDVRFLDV
# [11] = test system: Mycobacterium tuberculosis; assay: Antimycobacterial activity against Mycobacterium tuberculosis clinical isolates after 2 to 4 weeks by BACTEC 460 radiometric assay; type: functional
# [12] = test system: Mycobacterium tuberculosis; assay: Antimycobacterial activity against Mycobacterium tuberculosis infected in aminobenzotriazole-pretreated BALB/c mouse acute tuberculosis model assessed as reduction in bacterial burden at 20 mg/kg, po bid for 20 days; type: functional, organism-based; design: dose 20 mg/kg
# Method in brief: (§2)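 Aerosol-infected BALB/c mice in BSL3, three per group. Treatment began 3 days (acute) or 4 weeks (chronic) after infection. ABT 100 mg/kg po in water was given 2 h before oral gavage of compound in 5% dextrose (pH 4−5 with acetic acid), 10 mL/kg, twice daily at 8 h intervals. Courses were 20 days (7 days/week) or 8 weeks (6 days/week). Lung homogenates were plated on 7H11 for cfu.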
# [13] = test system: Mycobacterium tuberculosis; assay: Antimycobacterial activity against Mycobacterium tuberculosis infected in aminobenzotriazole-pretreated BALB/c mouse chronic tuberculosis model assessed as reduction in log10CFU at 40 to 80 mg/kg, po bid for 20 days; type: functional; conditions: dose mg/kg 40-80; method in brief: as §2
# [14] = test system: Mycobacterium tuberculosis; assay: Antimycobacterial activity against Mycobacterium tuberculosis infected in aminobenzotriazole-pretreated BALB/c mouse chronic tuberculosis model assessed as reduction in log10CFU at 40 to 80 mg/kg, po bid for 8 weeks; type: functional, organism-based; method in brief: as §2
# [15] = Fraction unbound in aminobenzotriazole-pretreated BALB/c mouse plasma infected with Mycobacterium tuberculosis by LC-MS/MS analysis; type: ADME, cell-free
# [16] = Ratio of fAUC in aminobenzotriazole-pretreated Mycobacterium tuberculosis infected BALB/c mouse at 20 mg/kg, po to MIC for wild-type Mycobacterium tuberculosis H37Rv ATCC 27294
# Method in brief: (§3)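 PK was measured in infected, ABT-pretreated mice during efficacy dosing (oral, 5% dextrose pH 4−5) on day 18 or 19. Saphenous blood was taken at 5, 15 and 30 min and 1, 2, 4 and 6 h. Plasma was precipitated with acetonitrile and analysed by LC−MS/MS. AUC came from noncompartmental analysis; free AUC/MIC and %free T>MIC used the unbound fraction and MIC.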
# [17] = test system: Mus musculus; assay: fT>MIC in BALB/c mouse infected with Mycobacterium tuberculosis at 20 mg/kg, po; method in brief: as §3
# [18] = test system: Mycobacterium tuberculosis; assay: Antimycobacterial activity against Mycobacterium tuberculosis infected in aminobenzotriazole-pretreated BALB/c mouse acute tuberculosis model assessed as reduction in bacterial burden at 80 to 160 mg/kg, po bid for 20 days; type: functional, organism-based; method in brief: as §2
# [19] = Ratio of fAUC in aminobenzotriazole-pretreated Mycobacterium tuberculosis infected BALB/c mouse at 80 mg/kg, po to MIC for wild-type Mycobacterium tuberculosis H37Rv ATCC 27294; method in brief: as §3
# [20] = test system: Mus musculus; assay: fT>MIC in BALB/c mouse infected with Mycobacterium tuberculosis at 80 mg/kg, po; method in brief: as §3
# [21] = test system: Mycobacterium tuberculosis; assay: Bactericidal activity against Mycobacterium tuberculosis H37Rv after 10 days by time kill assay; type: functional, organism-based
# Method in brief: (§4)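 Time-kill in 7H9 broth with 0.2% glycerol, 0.05% Tween 80 and 10% ADC. Serial 2-fold dilutions were added to ~3 × 10^7 cfu/mL H37Rv at 37 °C. Aliquots were plated on 7H11 at days 0, 3, 7 and 10, and plates were incubated up to 28 days at 37 °C, 5% CO2, humidified. Results are given as log10 cfu per concentration.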
# [22] = test system: Mycobacterium tuberculosis; assay: Bactericidal activity against Mycobacterium tuberculosis H37Rv at 0.01 to 2 ug/ml by time kill assay; type: functional, organism-based; conditions: TDE = time-dependent effect; method in brief: as §4
# [23] = test system: Mycobacterium tuberculosis; assay: Bactericidal activity against Mycobacterium tuberculosis H37Rv assessed as reduction in log10CFU at 0.01 to 2 ug/ml after 10 days by time kill assay; type: functional; method in brief: as §4
Structure (SMILES),MIC [1],IC50 [2],logD at 10000 µM [3],IC50 [4],Papp A→B [5],Papp B→A [6],other results
COc1cnc2ccc(=O)n(CCN3CC[C@@H](NCc4cnc(C)c(C#N)c4)[C@@H](F)C3)c2c1,0.06 µg/mL,0.25 µM,1.29,90 µM,13.6 ×10⁻⁶ cm/s,7.4 ×10⁻⁶ cm/s,clearance [7]: 42 mL/min/kg; bioavailability [8]: 52%; LCK [9]: 1.3
Cc1ncc(CNC2CCN(CCn3c(=O)ccc4c3ccc(=O)n4C)CC2)cc1C#N,> 32 µg/mL,,-0.6,33 µM,,,
Cc1ncc(CN[C@@H]2CCN(CCn3c(=O)ccc4ncc(F)cc43)C[C@@H]2F)cc1C#N,0.25 µg/mL,,0.92,,17.7 ×10⁻⁶ cm/s,15.4 ×10⁻⁶ cm/s,clearance [7]: 30 mL/min/kg; bioavailability [8]: > 100%
COc1ccc2ccc(=O)n(CCN3CCC(NCc4ccc5c(n4)NC(=O)CO5)CC3)c2n1,0.25 µg/mL,0.15 µM,0.8,21 µM,1.1 ×10⁻⁶ cm/s,25 ×10⁻⁶ cm/s,IC50 [10]: > 100 µM
COc1cnc2ccc(=O)n(CCN3CC[C@@H](NCc4ccc5c(n4)NC(=O)CO5)[C@@H](OC)C3)c2c1,0.13 µg/mL,,0.4,> 100 µM,,,
COc1cnc2ccc(=O)n(CCN3CC[C@@H](NCc4cnc(C)c(C#N)c4)[C@@H](OC)C3)c2c1,0.06 µg/mL,,0.99,,11.7 ×10⁻⁶ cm/s,9.9 ×10⁻⁶ cm/s,clearance [7]: 54 mL/min/kg; bioavailability [8]: 73%
Cc1ncc(CNC2CCN(CCn3c(=O)ccc4ncc(F)cc43)CC2)cc1C#N,0.25 µg/mL,,0.81,69 µM,18 ×10⁻⁶ cm/s,9.8 ×10⁻⁶ cm/s,
Cc1ncc(CN[C@@H]2CCN(CCn3c(=O)ccc4ccc(C#N)cc43)C[C@@H]2F)cc1C#N,0.25 µg/mL,,1.29,,14.5 ×10⁻⁶ cm/s,13 ×10⁻⁶ cm/s,
CO[C@H]1/C=C/O[C@@]2(C)Oc3c(C)c(O)c4c(O)c(c(/C=N/N5CCN(C)CC5)c(O)c4c3C2=O)NC(=O)/C(C)=C\C=C\[C@H](C)[C@H](O)[C@@H](C)[C@@H](O)[C@@H](C)[C@H](OC(C)=O)[C@@H]1C [RIFAMPIN],0.015 µg/mL,,,,,,
NNC(=O)c1ccncc1 [ISONIAZID],0.06 µg/mL,,,,,,
COc1c(N2C[C@@H]3CCCN[C@@H]3C2)c(F)cc2c(=O)c(C(=O)O)cn(C3CC3)c12 [MOXIFLOXACIN],0.06 µg/mL,,,,,,LCK [9]: 2.3
COc1cnc2ccc(=O)n(CCN3CCC(NCc4cnc(OC)c(C#N)c4)CC3)c2c1,0.06 µg/mL,,1.2,12 µM,13 ×10⁻⁶ cm/s,9 ×10⁻⁶ cm/s,
COc1ccc2ncc(=O)n(CCN3CCC(NCc4cnc(C)c(C#N)c4)CC3)c2n1,0.13 µg/mL,,1.65,13 µM,,,
N#Cc1ccc2ccc(=O)n(CCN3CCC(NCc4cc5c(cn4)OCCO5)CC3)c2c1,2 µg/mL,1.05 µM,0.7,,1.9 ×10⁻⁶ cm/s,38.3 ×10⁻⁶ cm/s,IC50 [10]: > 100 µM
COc1cnc2ncc(=O)n(CCN3CCC(NCc4cnc(C)c(C#N)c4)CC3)c2c1,0.13 µg/mL,,0.38,> 100 µM,,,
COc1cnc2ccc(=O)n(CCN3CC[C@@H](NCc4ccc5c(n4)NC(=O)CO5)[C@@H](F)C3)c2c1,0.03 µg/mL,,0.64,,4.1 ×10⁻⁶ cm/s,10.8 ×10⁻⁶ cm/s,
N#Cc1ccc2ccc(=O)n(CCN3CCC(NCc4ccc5c(n4)NC(=O)CO5)CC3)c2c1,0.13 µg/mL,0.11 µM,0.4,,2 ×10⁻⁶ cm/s,12.6 ×10⁻⁶ cm/s,MIC90 [11]: < 0.5 µg/mL; Activity [12]: Active; IC50 [10]: > 100 µM; clearance [7]: 187 mL/min/kg; bioavailability [8]: 11%
Cc1nc(CNC2CCN(CCn3c(=O)ccc4ccc(C#N)cc43)CC2)ccc1C#N,> 16 µg/mL,> 100 µM,1.1,5.3 µM,17.1 ×10⁻⁶ cm/s,9.1 ×10⁻⁶ cm/s,IC50 [10]: > 100 µM
COc1cnc2ccc(=O)n(CCN3CCC(NCc4cnc(C)c(C#N)n4)CC3)c2c1,0.5 µg/mL,,0.89,69 µM,,,
COc1cnc2ccc(=O)n(CCN3CCC(NC(=O)c4cnc(C)c(C#N)c4)CC3)c2c1,0.13 µg/mL,,1.4,74 µM,4.2 ×10⁻⁶ cm/s,13 ×10⁻⁶ cm/s,
Cc1ncc(CNC2CCN(CCn3c(=O)ccc4ccc(C#N)cc43)CC2)cc1C#N,0.06 µg/mL,0.25 µM,1.3,26 µM,13.6 ×10⁻⁶ cm/s,7.4 ×10⁻⁶ cm/s,log10cfu [13]: 0.5; Activity [14]: Active; fraction unbound [15]: 0.43; fAUC/MIC [16]: 159; fT>MIC [17]: 58%; IC50 [10]: > 100 µM; clearance [7]: 41 mL/min/kg; bioavailability [8]: > 100%
COc1cc(C#N)c2ccc(=O)n(CCN3CCC(NCc4cnc(C)c(C#N)c4)CC3)c2c1,0.01 µg/mL,0.065 µM,1.86,2.5 µM,10 ×10⁻⁶ cm/s,4.7 ×10⁻⁶ cm/s,clearance [7]: 10 mL/min/kg; bioavailability [8]: 59%
COc1ccc2c(ccc(=O)n2CCN2CCC(NCc3cnc(C)c(C#N)c3)CC2)n1,4 µg/mL,,,10 µM,,,
O=C1COc2ccc(CN[C@H]3CCN(CCn4c(=O)ccc5ncc(F)cc54)C[C@H]3F)nc2N1,0.13 µg/mL,0.24 µM,0.47,,8.1 ×10⁻⁶ cm/s,12.3 ×10⁻⁶ cm/s,Activity [18]: Active; fraction unbound [15]: 0.44; fAUC/MIC [19]: 175; fT>MIC [20]: 58%; clearance [7]: 63 mL/min/kg; bioavailability [8]: > 100%; Activity [21]: Dose-dependent effect; Activity [22]: tde; log10cfu [23]: >3
O=C(O)c1cn(C2CC2)c2cc(N3CCNCC3)c(F)cc2c1=O [CIPROFLOXACIN],0.25 µg/mL,,,,,,
CC1COc2c(N3CCN(C)CC3)c(F)cc3c(=O)c(C(=O)O)cn1c23 (centres undefined) [OFLOXACIN],0.5 µg/mL,,,,,,MIC90 [11]: > 8 µg/mL
